The results in this text go back to ChEMBL document CHEMBL4819117, “Probing cytochrome P450 (CYP) bioactivation with chloromethylindoline bioprecursors derived from the duocarmycin family of compounds” (Bioorg Med Chem, 2021).

Data set [1] relates to EJ. Put plainly: Antiproliferative activity against human EJ138 cells deficit in CYPs assessed as inhibition of cell growth after 96 hrs by MTT assay. The format is functional, cell-based. Summed up:
(§1)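 Cells kept as monolayers at 37 °C in 5% CO2: EJ-138 and RT112 in RPMI 1640 with 10% FBS, sodium pyruvate and 2 mM L-glutamine; CHO and CHO-1A1 in DMEM. Compounds were taken from DMSO stocks into medium over 0.001–100 μM, with final DMSO ≤0.1%. Exposure lasted 96 h, then MTT read-out. IC50 values are mean ± SD of at least three independent assays.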
For orientation: Tetrazolium assays rely on reduction of a dye to a coloured formazan, in cell work by metabolically active cells.

Data set [2] concerns EJ. Put plainly: Antiproliferative activity against human EJ138 cells assessed as inhibition of cell growth preincubated for 1 hr with human CYP3A4 expressing bactosomes measured after 96 hrs by MTT assay. The format is functional, cell-based. The essentials: (§2)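 Compound (50 μM) incubated 1 h at 37 °C with 20 pmol CYP bactosomes (CYP null, 1A1, 1A2, 1B1 or 3A4) in 2 mM NADPH, 1 mM MgCl₂, Tris-HCl pH 7.4. Metabolites were extracted with acetonitrile, centrifuged, and the supernatant dried and taken up in DMSO. EJ138 cells were exposed 96 h and growth read by MTT assay.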

The test system of data set [3] is CHO. Put plainly: Antiproliferative activity against wild type chinese hamster CHO cells deficit in CYPs assessed as inhibition of cell growth after 96 hrs by MTT assay. The format is functional, cell-based. Particulars: Cricetulus griseus. The essentials: as §1
Data set [4] concerns the target T1, Cytochrome P450 1A1 (Homo sapiens, UniProt P04798).
T1 sequence (P04798 whole entry): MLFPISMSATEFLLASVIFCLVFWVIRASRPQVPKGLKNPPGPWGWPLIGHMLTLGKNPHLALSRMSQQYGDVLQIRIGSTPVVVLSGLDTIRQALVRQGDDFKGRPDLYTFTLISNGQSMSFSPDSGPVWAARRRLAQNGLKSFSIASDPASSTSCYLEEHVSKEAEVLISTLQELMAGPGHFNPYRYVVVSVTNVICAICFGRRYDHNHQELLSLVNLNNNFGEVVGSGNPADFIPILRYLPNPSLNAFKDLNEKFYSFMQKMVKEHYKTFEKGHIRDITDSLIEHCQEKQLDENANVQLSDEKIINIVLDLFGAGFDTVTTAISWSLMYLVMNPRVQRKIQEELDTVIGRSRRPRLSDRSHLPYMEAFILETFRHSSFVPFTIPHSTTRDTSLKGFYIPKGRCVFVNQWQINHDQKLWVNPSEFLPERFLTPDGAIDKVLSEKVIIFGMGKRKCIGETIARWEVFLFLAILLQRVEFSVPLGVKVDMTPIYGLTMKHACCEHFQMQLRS
Put plainly: Drug metabolism assessed as recombinant human CYP1A1-mediated metabolite M2 with m/z 357.1 formation at 50 uM incubated for 1 hr in presence of reconstituted protein system by LC-MS analysis. It counts as ADME. The following applies: recombinant enzyme. The essentials: (§3)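 Substrate (50 μM) incubated at 37 °C with human recombinant CYP1A1 in a reconstituted system: NADPH cytochrome P450 reductase, freshly prepared DLPC (240 μM), 100 mM potassium phosphate pH 7.4. Reaction was started with NADPH (1 mM final) and aliquots quenched into dichloromethane over 60 min. Metabolites were profiled by HPLC with photodiode array and ESI⁺ quadrupole MS.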

Data set [5] can be described thus: Drug metabolism in Wistar rat liver microsomes assessed as CYP-mediated metabolite M23 formation at 0.5 to 23.5 uM prewarmed for 5 mins followed by NADPH addition and measured after 30 mins by HPLC-fluorescence detector analysis. The following applies: 35 min, dose 0.5-23.5 µM. The format is ADME. In general terms: Liver microsomes are vesicles of endoplasmic reticulum, rich in cytochrome P450 enzymes.

Data set [6] deals with CHO. Put plainly: Antiproliferative activity against chinese hamster CHO cells transfected with CYP1A1 assessed as inhibition of cell growth after 96 hrs by MTT assay. The following applies: Cricetulus griseus. The format is functional, cell-based. Summed up:
as §1

Data set [7] has as its target T1, Cytochrome P450 1A1. Briefly: Drug metabolism assessed as human CYP1A1 expressed in bactosomes assessed as (3-(chloromethyl)-6-hydroxyindolin-1-yl)(5-methoxy-1H-indol-2-yl)methanone formation measured after 1 hr by LC-MS analysis. It counts as ADME. The following applies: recombinant enzyme.
Data set [8] concerns EJ. Put plainly: Antiproliferative activity against human EJ138 cells assessed as inhibition of cell growth preincubated for 1 hr with CYP null bactosomes measured after 96 hrs by MTT assay. It counts as functional, cell-based. Summed up: as §2
A further data set has as its system Cytochrome P450. Put plainly: Drug metabolism in human liver microsomes assessed as CYP-mediated metabolite M16 formation at 0.5 to 23.5 uM prewarmed for 5 mins followed by NADPH addition and measured after 30 mins by HPLC-fluorescence detector analysis. The format is ADME. The following applies: 35 min, dose 0.5-23.5 µM.
The test system of a further data set is RT-112. Put plainly: Antiproliferative activity against human RT112 cells proficient in CYP1A1 assessed as inhibition of cell growth after 96 hrs by MTT assay. The following applies: RT-112, 96 h. The format is functional, cell-based. Summed up:
as §1

Data set [9] has as its system EJ. Briefly: Antiproliferative activity against human EJ138 cells assessed as inhibition of cell growth preincubated for 1 hr with human CYP1A1 expressing bactosomes measured after 96 hrs by MTT assay. It counts as functional, cell-based. The essentials:
as §2

The nature of data set [10]: Selectivity ratio of IC50 for antiproliferative activity against wild type chinese hamster CHO cells deficit in CYPs to IC50 for antiproliferative activity against chinese hamster CHO cells transfected with CYP1A1 by MTT assay. It counts as functional, Cricetulus griseus. Summed up:
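CHO wild-type and CYP1A1-transfected CHO cells were grown in DMEM at 37 °C, 5% CO₂. Compounds from DMSO stocks were tested at 0.001–100 μM, final DMSO ≤0.1%, for 96 h, then MTT. Ratio = CHOwt IC₅₀ / CHO1A1 IC₅₀; IC₅₀ values are mean ± SD of at least three independent assays.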

Data set [11] has as its system EJ. Briefly: Antiproliferative activity against human EJ138 cells assessed as inhibition of cell growth preincubated for 1 hr with human CYP1A2 expressing bactosomes measured after 96 hrs by MTT assay. The format is functional, cell-based. The essentials:
as §2

Data set [12] has as its system EJ. Briefly: Potentiation factor, ratio of IC50 for antiproliferative activity against human EJ138 cells preincubated for 1 hr with CYP null bactosomes to IC50 for antiproliferative activity against human EJ138 cells preincubated for 1 hr with human CYP1A1 expressing bactosomes. The format is functional. Summed up: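 Potentiation factor = IC₅₀ in EJ138 given control (CYP null) bactosome extract ÷ IC₅₀ with the named CYP isoform extract. Extracts came from 1 h, 37 °C incubations of 50 μM compound with 20 pmol bactosomes plus 2 mM NADPH, 1 mM MgCl₂, Tris-HCl pH 7.4. Cells were exposed 96 h and read by MTT.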

In data set [13] the target is T1, Cytochrome P450 1A1. Put plainly: Drug metabolism assessed as recombinant human CYP1A1-mediated metabolite M6 with m/z 373.1 formation at 50 uM incubated for 1 hr in presence of reconstituted protein system by LC-MS analysis. Particulars: recombinant enzyme. It counts as ADME. Summed up: as §3

For orientation: IC50 means the point on the concentration scale where inhibition reaches its midpoint.

For `COc1ccc2[nH]c(C(=O)N3CC(CCl)c4ccccc43)cc2c1` (stereo not given), the IC50 with EJ [1] turned out to be 15 µM; in the data set with EJ [2], 19.8 µM; in the data set with CHO [3], 11.4 µM; with CHO [6], 1.2 µM; in the data set on EJ [8], 17.2 µM; with RT-112, 8.04 µM. Besides, the IC50 was determined as 2.5 µM with EJ [9] and 1.9 µM in the data set with EJ [11]. The Drug metabolism result on Cytochrome P450 1A1 [4] is on record as “Metabolite_Detected”; in [5], “Metabolite_Detected”; at Cytochrome P450 1A1 [7] it was “Metabolite_Notdetected”; with Cytochrome P450, “Metabolite_Detected”; at Cytochrome P450 1A1 [13], “Metabolite_Detected”. The “Ratio IC50” value came to 10 in data set [10] and 6.9 in the data set on EJ [12].
